Test results published in ChEMBL document CHEMBL4219101, “Discovery of 18β-glycyrrhetinic acid conjugated aminobenzothiazole derivatives as Hsp90-Cdc37 interaction disruptors that inhibit cell migration and reverse drug resistance” (Bioorg Med Chem, 2018).
Active and inactive are the calls of the source. The calls are words filed in the database; no cut-off is given here.

Experiments:
Homo sapiens = species: Homo sapiens; assay: Inhibition of HSP90/Cdc37 interaction assessed as reversal of drug resistance by measuring ratio of IC50 for human doxorubicin-resistant NCI-H460 cells to IC50 for human NCI-H460 cells
Outline: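 Resistance factor is the ratio of IC50 in NCI-H460/DOX cells to IC50 in parental NCI-H460 cells. […] Values are mean ± SD of five separate experiments. Doxorubicin serves as the positive control.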

HepG2 = assay: Antiproliferative activity against human HepG2 cells after 48 hrs by MTT assay; assay type: functional, cell-based; conditions: HepG2, 48 h
Outline: (§1)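 Cells in log phase seeded at about 1.0 × 10^5 cells/mL in 96-well plates, left 12 h at 37 °C, 5% CO2. Compounds dissolved in DMSO, added at 2.5, 5, 10, 20 and 50 µM, 48 h exposure. Absorbance read at 570/630 nm dual wavelength. Survival expressed relative to negative control. IC50 by Bliss method (n = 5), tests done in triplicate.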

MCF7 = assay: Antiproliferative activity against human MCF7 cells after 48 hrs by MTT assay; assay type: functional, cell-based; conditions: MCF7, 48 h; outline: as §1
[1] = Inhibition of HSP90/Cdc37 interaction in human doxorubicin-resistant NCI-H460 cells assessed as reduction in cell proliferation after 48 hrs by MTT assay; conditions: NCI-H460, 48 h; outline: as §1
HCT-116 = assay: Antiproliferative activity against human HCT116 cells after 48 hrs by MTT assay; assay type: functional, cell-based; conditions: HCT-116, 48 h; outline: as §1
A549 [2] = assay: Antiproliferative activity against human A549 cells after 48 hrs by MTT assay; assay type: functional, cell-based; conditions: A549, 48 h; outline: as §1
[3] = Inhibition of His-tagged full-length Hsp90 (unknown origin)/GST-tagged Cdc37M (unknown origin) interaction after 1 hr by HTRF assay; parameters: species or system Homo sapiens
Outline: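 TR-FRET in PBS containing 400 mM KF, pH 7.3. His-tagged full-length Hsp90 and GST-Cdc37M, each 250 nM final, incubated with compound for 1 h at 37 °C. Anti-GST-Cryptate and anti-6His-XL665 then added for a further 0.5 h at 37 °C. Excitation 320 nm, emission 665/620 nm, reported as ratio ×10,000. Negative and blank controls run in each assay.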

[4] = Antiproliferative activity against human NCI-460 cells after 48 hrs by MTT assay; assay type: functional, cell-based; conditions: NCI-460, 48 h; outline: as §1
A549 [5] = assay: Inhibition of Hsp90/Cdc37 interaction in human A549 cells assessed as downregulation of Cdc37 in immunoprecipitated HSP90 complex at 10 uM after 24 hrs by Western blot analysis; assay type: cell-based
Outline: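 A549 cells exposed to 5 and 10 µM for 24 h, geldanamycin 10 µM as comparator. Lysis in 20 mM Tris-HCl pH 7.4, 25 mM NaCl, 2 mM DTT, 20 mM Na2MoO4, 0.1% NP-40 and protease inhibitors. 500 µg protein immunoprecipitated overnight at 4 °C with anti-Hsp90 antibody, captured on protein G agarose, washed five times and boiled. Cdc37 and Hsp90 detected by Western blot, with input also blotted.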

CCOC(=O)[C@@]1(C)CC[C@]2(C)CC[C@]3(C)C(=CC(=O)[C@@H]4[C@@]5(C)CC[C@H](OC(=O)CCC(=O)Nc6nc7c(Cl)cccc7s6)C(C)(C)[C@@H]5CC[C@]43C)[C@@H]2C1
Ratio IC50 (Homo sapiens): 1.29 | IC50 (HepG2): 17 µM | IC50 (MCF7): 15 µM | IC50 [1]: 18.1 µM | IC50 (HCT-116): 15.4 µM | IC50 (A549 [2]): 13.6 µM | IC50 [3]: 1.67 µM | IC50 [4]: 14 µM

CCOC(=O)[C@@]1(C)CC[C@]2(C)CC[C@]3(C)C(=CC(=O)[C@@H]4[C@@]5(C)CC[C@H](OC(=O)CCC(=O)Nc6nc7ccc(Cl)cc7s6)C(C)(C)[C@@H]5CC[C@]43C)[C@@H]2C1
Ratio IC50 (Homo sapiens): 1.13 | IC50 (HepG2): 12.4 µM | IC50 (MCF7): 8.66 µM | IC50 [1]: 12 µM | IC50 (HCT-116): 11 µM | IC50 (A549 [2]): 6.09 µM | IC50 [3]: 0.83 µM | IC50 [4]: 10.6 µM

CCOC(=O)[C@@]1(C)CC[C@]2(C)CC[C@]3(C)C(=CC(=O)[C@@H]4[C@@]5(C)CC[C@H](OC(=O)CCC(=O)Nc6nc7c(F)cccc7s6)C(C)(C)[C@@H]5CC[C@]43C)[C@@H]2C1
Ratio IC50 (Homo sapiens): 1.23 | IC50 (HepG2): 12.5 µM | IC50 (MCF7): 10.9 µM | IC50 [1]: 15.4 µM | IC50 (HCT-116): 10.1 µM | IC50 (A549 [2]): 9.07 µM | IC50 [3]: 1.05 µM | IC50 [4]: 12.5 µM

COc1cccc2c1C(=O)c1c(O)c3c(c(O)c1C2=O)C[C@@](O)(C(=O)CO)C[C@@H]3O[C@H]1C[C@H](N)[C@H](O)[C@H](C)O1 [DOXORUBICIN]
Ratio IC50 (Homo sapiens): 7.33 | IC50 [1]: 38 µM | IC50 [4]: 5.18 µM

CCOC(=O)[C@@]1(C)CC[C@]2(C)CC[C@]3(C)C(=CC(=O)[C@@H]4[C@@]5(C)CC[C@H](OC(=O)CCC(=O)Nc6nc7ccccc7s6)C(C)(C)[C@@H]5CC[C@]43C)[C@@H]2C1
Ratio IC50 (Homo sapiens): 1.17 | IC50 (HepG2): 25.8 µM | IC50 (MCF7): 20.5 µM | IC50 [1]: 19.2 µM | IC50 (HCT-116): 22.3 µM | IC50 (A549 [2]): 18.8 µM | IC50 [3]: 9.09 µM | IC50 [4]: 16.4 µM

COC1=C2C[C@@H](C)C[C@H](OC)[C@H](O)[C@@H](C)/C=C(\C)[C@H](OC(N)=O)[C@@H](OC)/C=C\C=C(/C)C(=O)NC(=CC1=O)C2=O
inhibition (A549 [5]): inactive

CC(=O)O[C@H]1CC[C@]2(C)[C@H]3C(=O)C=C4[C@@H]5C[C@@](C)(C(=O)Nc6nc7ccc(C)cc7s6)CC[C@]5(C)CC[C@@]4(C)[C@]3(C)CC[C@H]2C1(C)C
IC50 (HepG2): > 100 µM | IC50 (MCF7): > 100 µM | IC50 (HCT-116): > 100 µM | IC50 (A549 [2]): > 100 µM | IC50 [3]: > 100 µM

CC1(C)[C@@H](O)CC[C@]2(C)[C@H]3C(=O)C=C4[C@@H]5C[C@@](C)(C(=O)Nc6nc7c(F)cccc7s6)CC[C@]5(C)CC[C@@]4(C)[C@]3(C)CC[C@@H]12
IC50 (HepG2): 45.6 µM | IC50 (MCF7): 41.2 µM | IC50 (HCT-116): 42.5 µM | IC50 (A549 [2]): 36.5 µM | IC50 [3]: 45.7 µM
